Measured values from ChEMBL document CHEMBL3877303 (J Med Chem, 2017).

What was measured:
[1] = biological target: T1, Mast/stem cell growth factor receptor Kit (Homo sapiens, UniProt P10721); settings: BaF3
[2] = biological target: BCR/ABL p210 fusion protein (Homo sapiens, UniProt A1Z199); test: Inhibition of human BCR/ABL p210 fusion protein expressed in BAF3 cells assessed as growth inhibition measured after 72 hrs by CellTiter-Glo or CCK8 assay; format: cell-based
In short: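 Seeded at 1 to 2.5×10^4 cells/mL with various compound concentrations, 72 h. Viability read by CellTiter-Glo luminescence or CCK-8 absorbance (450/655 nm), normalized to DMSO control, GI50 from curve fit, triplicate testing.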

[3] = Growth inhibition of mouse BAF3 cells measured after 72 hrs by CellTiter-Glo or CCK8 assay; format: cell-based
In short: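 Cells at 1 to 2.5×10^4 cells/mL were incubated with a range of compound concentrations for 72 h. Viability was read by CellTiter-Glo luminescence or CCK-8 absorbance (450/655 nm) and normalized to DMSO control. GI50 came from curve fitting, with triplicate testing.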

[4] = biological target: T1, Mast/stem cell growth factor receptor Kit; test: Inhibition of recombinant C-terminal polyhistidine-tagged human c-KIT expressed in mammalian expression system using Tyr 06 peptide as substrate measured after 1hr by FRET based Z'Lyte assay

BCR/ABL p210 fusion protein, sequence (A1Z199 1-97): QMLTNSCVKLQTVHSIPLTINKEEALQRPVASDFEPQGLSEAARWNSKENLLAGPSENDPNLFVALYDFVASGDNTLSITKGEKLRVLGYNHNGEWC
T1 sequence (P10721 whole entry, the tested form may be a part): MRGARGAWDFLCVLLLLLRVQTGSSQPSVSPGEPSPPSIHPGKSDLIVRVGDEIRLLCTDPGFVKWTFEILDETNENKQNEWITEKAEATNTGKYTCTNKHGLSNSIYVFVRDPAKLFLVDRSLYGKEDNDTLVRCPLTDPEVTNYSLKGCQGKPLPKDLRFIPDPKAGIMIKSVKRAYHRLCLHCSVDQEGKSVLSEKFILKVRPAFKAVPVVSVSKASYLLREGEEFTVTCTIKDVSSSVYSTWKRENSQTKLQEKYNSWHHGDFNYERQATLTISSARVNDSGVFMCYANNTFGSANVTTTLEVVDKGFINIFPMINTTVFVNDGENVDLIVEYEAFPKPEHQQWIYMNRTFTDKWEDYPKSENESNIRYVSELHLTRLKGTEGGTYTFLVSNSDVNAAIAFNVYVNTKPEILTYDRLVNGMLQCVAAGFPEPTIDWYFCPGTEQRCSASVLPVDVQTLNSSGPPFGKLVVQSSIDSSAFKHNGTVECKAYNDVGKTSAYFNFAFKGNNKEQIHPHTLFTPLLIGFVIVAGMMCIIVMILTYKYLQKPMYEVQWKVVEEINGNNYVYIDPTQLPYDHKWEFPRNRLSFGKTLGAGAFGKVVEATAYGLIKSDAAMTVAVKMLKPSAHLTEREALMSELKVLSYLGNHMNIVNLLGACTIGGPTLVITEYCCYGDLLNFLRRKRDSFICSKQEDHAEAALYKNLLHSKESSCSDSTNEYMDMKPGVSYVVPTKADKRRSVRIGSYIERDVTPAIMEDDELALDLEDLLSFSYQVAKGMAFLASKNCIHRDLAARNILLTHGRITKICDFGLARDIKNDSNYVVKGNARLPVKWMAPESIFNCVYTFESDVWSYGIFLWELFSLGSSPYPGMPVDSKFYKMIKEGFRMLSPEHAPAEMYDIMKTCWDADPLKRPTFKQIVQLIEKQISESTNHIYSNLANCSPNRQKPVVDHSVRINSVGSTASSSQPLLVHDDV

Cc1ccc(NC(=O)c2ccc(CN3CCN(C)CC3)c(C(F)(F)F)c2)cc1OC1CCN(C(=O)c2cncc(Cl)c2)CC1
GI50 [1]: 37 nM | GI50 [2]: 219 nM | GI50 at 72 h [3]: 2870 nM

Cc1ccc(NC(=O)c2ccc(CN3CCN(C)CC3)c(C(F)(F)F)c2)cc1OC1CCN(C(=O)c2cccnc2C)CC1
GI50 [1]: 370 nM | GI50 [2]: 2210 nM | GI50 at 72 h [3]: 540 nM

Cc1ccc(NC(=O)c2ccc(CN3CCN(C)CC3)c(C(F)(F)F)c2)cc1OC1CCN(C(=O)CN(C)C)CC1
GI50 [1]: 1630 nM | GI50 [2]: 3070 nM | GI50 at 72 h [3]: > 10000 nM

Cc1ccc(NC(=O)c2ccc(CN3CCN(C)CC3)c(C(F)(F)F)c2)cc1OC1CCN(C(=O)c2cccnc2)CC1
GI50 [1]: 220 nM | GI50 [2]: 164 nM | GI50 at 72 h [3]: > 10000 nM

C=CC(=O)N1CCC(Oc2cc(NC(=O)c3ccc(CN4CCN(C)CC4)c(C(F)(F)F)c3)ccc2C)CC1
GI50 [2]: 427 nM | GI50 at 72 h [3]: > 10000 nM

Cc1ccc(NC(=O)c2ccc(CN3CCN(C)CC3)c(C(F)(F)F)c2)cc1OC1CCN(S(=O)(=O)c2ccccc2)CC1
GI50 [1]: 600 nM | GI50 [2]: 4770 nM | GI50 at 72 h [3]: 5100 nM

Cc1ccc(NC(=O)c2ccc(CN3CCN(C)CC3)cc2)cc1OC1CCN(C(=O)c2cccnc2)CC1
GI50 [1]: > 5000 nM | GI50 [2]: 8780 nM | GI50 at 72 h [3]: > 10000 nM

Cc1ccc(NC(=O)c2ccc(CN3CCN(C)CC3)c(C(F)(F)F)c2)cc1OC1CCN(C(=O)c2cccnc2Cl)CC1
GI50 [1]: 62 nM | GI50 [2]: 2760 nM | GI50 at 72 h [3]: 2720 nM

CCC(=O)N1CCC(Oc2cc(NC(=O)c3ccc(CN4CCN(C)CC4)c(C(F)(F)F)c3)ccc2C)CC1
GI50 [1]: 300 nM | GI50 [2]: 998 nM | GI50 at 72 h [3]: > 10000 nM

Cc1ccc(NC(=O)c2ccc(CN3CCN(C)CC3)c(C(F)(F)F)c2)cc1OCC1CN(C(=O)c2cccnc2)C1
GI50 [1]: 2860 nM | GI50 [2]: 5400 nM | GI50 at 72 h [3]: 1070 nM

Cc1ccc(NC(=O)c2ccc(CN3CCN(C)CC3)c(C(F)(F)F)c2)cc1OC1CCN(C(=O)c2cccnc2F)CC1
GI50 [1]: 63 nM | GI50 [2]: 2000 nM | GI50 at 72 h [3]: 1520 nM

COc1ccc(NC(=O)c2ccc(CN3CCN(C)CC3)c(C(F)(F)F)c2)cc1OC1CCN(C(=O)c2cccnc2)CC1
GI50 [1]: > 10000 nM | GI50 [2]: 8410 nM | GI50 at 72 h [3]: > 10000 nM

Cc1ccc(NC(=O)c2ccc(CN3CCN(C)CC3)c(C(F)(F)F)c2)cc1OC1CCN(C(=O)Cc2cccnc2)CC1
GI50 [1]: 780 nM | GI50 [2]: 5520 nM | GI50 at 72 h [3]: 6490 nM

Cc1ccc(NC(=O)c2ccc(CN3CCN(C)CC3)c(C(F)(F)F)c2)cc1OC1CCN(C(=O)c2ccsc2)CC1
GI50 [1]: 26 nM | GI50 [2]: 135 nM | GI50 at 72 h [3]: 1480 nM

Cc1ccc(NC(=O)c2ccc(CN3CCN(C)CC3)c(C(F)(F)F)c2)cc1OC1CCN(C(=O)c2cnccc2C)CC1
GI50 [1]: 210 nM | GI50 [2]: 203 nM | GI50 at 72 h [3]: 2680 nM | IC50 [4]: 336 nM

CN1CCN(Cc2ccc(C(=O)Nc3ccc(Cl)c(OC4CCN(C(=O)c5cccnc5)CC4)c3)cc2C(F)(F)F)CC1
GI50 [1]: 340 nM | GI50 [2]: 253 nM | GI50 at 72 h [3]: > 10000 nM

Cc1ccc(NC(=O)c2ccc(CN3CCN(C)CC3)c(C(F)(F)F)c2)cc1OC1CCN(C(=O)c2ccc(=O)[nH]c2)CC1
GI50 [1]: 1600 nM | GI50 [2]: 1970 nM | GI50 at 72 h [3]: > 10000 nM

Cc1ccc(NC(=O)c2ccc(CN3CCN(C)CC3)c(C(F)(F)F)c2)cc1OCCNC(=O)c1cccnc1
GI50 [1]: 3300 nM | GI50 [2]: 1550 nM | GI50 at 72 h [3]: > 10000 nM

Cc1ccc(NC(=O)c2ccc(CN3CCN(C)CC3)c(C(F)(F)F)c2)cc1OC1CCN(C(=O)c2cnc(N)nc2)CC1
GI50 [1]: 200 nM | GI50 [2]: 168 nM | GI50 at 72 h [3]: > 10000 nM

Cc1ccc(NC(=O)c2ccc(CN3CCN(C)CC3)c(C(F)(F)F)c2)cc1OC1CCN(C(=O)c2cnc3ccccc3c2)CC1
GI50 [1]: 320 nM | GI50 [2]: 86 nM | GI50 at 72 h [3]: 1300 nM

Cc1ccc(NC(=O)c2ccc(CN3CCN(C)CC3)c(C(F)(F)F)c2)cc1OC1CCN(C(=O)c2ccccc2)CC1
GI50 [1]: 550 nM | GI50 [2]: 635 nM | GI50 at 72 h [3]: 4730 nM

Cc1ccc(NC(=O)c2ccc(CN3CCN(C)CC3)c(C(F)(F)F)c2)cc1OC1CCN(C(=O)c2ccoc2)CC1
GI50 [1]: 270 nM | GI50 [2]: 153 nM | GI50 at 72 h [3]: > 10000 nM

Cc1ccc(NC(=O)c2ccc(CN3CCN(C)CC3)c(C(F)(F)F)c2)cc1OC1CCN(C(=O)c2ccccn2)CC1
GI50 [1]: 200 nM | GI50 [2]: 72 nM | GI50 at 72 h [3]: > 10000 nM | IC50 [4]: 644 nM

Cc1cncc(C(=O)N2CCC(Oc3cc(NC(=O)c4ccc(CN5CCN(C)CC5)c(C(F)(F)F)c4)ccc3C)CC2)c1
GI50 [1]: 28 nM | GI50 [2]: 79 nM | GI50 at 72 h [3]: 800 nM | IC50 [4]: 214 nM

Cc1ccc(NC(=O)c2ccc(CN3CCN(C)CC3)c(C(F)(F)F)c2)cc1OCC1CCN(C(=O)c2cccnc2)C1 (configuration not stated)
GI50 [1]: 3820 nM | GI50 [2]: 4940 nM | GI50 at 72 h [3]: 3980 nM

Cc1ccc(NC(=O)c2ccc(CN3CCN(C)CC3)c(C(F)(F)F)c2)cc1OC1CCN(C(=O)c2ccncc2)CC1
GI50 [1]: 170 nM | GI50 [2]: 88 nM | GI50 at 72 h [3]: > 10000 nM | IC50 [4]: 256 nM

COc1cc2ncnc(N3CCC(Oc4cc(NC(=O)c5ccc(CN6CCN(C)CC6)c(C(F)(F)F)c5)ccc4C)CC3)c2cc1OC
GI50 [1]: 190 nM | GI50 [2]: 773 nM | GI50 at 72 h [3]: 1200 nM

Cc1ccc(NC(=O)c2ccc(CN3CCN(C)CC3)c(C(F)(F)F)c2)cc1OC1CCN(c2ncccn2)CC1
GI50 [1]: 2500 nM | GI50 [2]: 3220 nM | GI50 at 72 h [3]: 8100 nM
